CYP2C19 inhib: blocks human cytochrome P450 2C19; P33261; CYP2C19 Supersomes, luciferin-H EGE luminescence, 30 min; inhibition, % at 5 µM; actives 21% (n = 96,000);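 active means CYP2C19 inhibition above a set limit at 5 µM in the primary screen, cut at about 50% in these data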
CYP2C9 activ: CYP2C9 (human) activation. P11712. recombinant CYP2C9, luciferin-H conversion, luminescence; hits give high values; factor 1 = untreated enzyme, 0 = blocked. activation factor at 5 µM. actives 1.4% (n = 96,000). AID 1024;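 active means activation factor of 2 or more for CYP2C9 at a 5 µM dose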
Target sequence (P11712 whole entry, looked up): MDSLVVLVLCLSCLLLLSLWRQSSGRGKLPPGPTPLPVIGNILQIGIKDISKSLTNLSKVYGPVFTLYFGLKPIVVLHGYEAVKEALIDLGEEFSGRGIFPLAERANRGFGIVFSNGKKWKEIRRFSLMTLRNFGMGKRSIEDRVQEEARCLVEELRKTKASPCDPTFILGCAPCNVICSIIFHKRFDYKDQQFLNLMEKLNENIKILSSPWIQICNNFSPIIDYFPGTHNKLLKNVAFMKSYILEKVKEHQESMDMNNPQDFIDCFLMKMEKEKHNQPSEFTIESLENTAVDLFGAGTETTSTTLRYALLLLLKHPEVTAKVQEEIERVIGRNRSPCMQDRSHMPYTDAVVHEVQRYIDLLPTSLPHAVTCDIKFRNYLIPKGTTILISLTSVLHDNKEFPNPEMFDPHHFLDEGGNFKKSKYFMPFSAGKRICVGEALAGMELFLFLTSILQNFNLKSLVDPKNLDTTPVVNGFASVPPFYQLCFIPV
Cav32 inh: blocks human Cav3.2 T-type calcium channel; O95180; Cav3.2-expressing cells, Fluo-4 calcium fluorescence FDSS; hits give low values; B-score at 10 µM; actives 4% (n = 100,000); AID 449739;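 active means single-dose well whose peak fluorescence ratio is a statistical outlier from its plate by either plate-standardised score or position-corrected B-score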
CYP2C19 activ: activators of human cytochrome P450 2C19; 96,000 tested, under 10 active; activation factor at 5 µM; AID 1025; recombinant CYP2C19, luciferin-H EGE luminescence; hits give high values; 0 = fully inhibited enzyme, 1 = untreated enzyme; P33261;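 active means activation factor of at least 2 at 5 µM in the primary screen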
CYP2C9 inhib: human CYP2C9 inhibition | P11712 | CYP2C9 Supersomes, luciferin-H conversion, luminescence | inhibition, % at 5 µM | actives 20% (n = 96,000);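 active means blocking of liver enzyme CYP2C9 beyond about 50% at 5 µM, limit read from the data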
HIV Rev-RRE inh: disrupts HIV-1 Rev binding to RRE RNA. P05866. Rev peptide-RRE RNA binding, FRET. inhibition, % at 8 µM. actives 0.79% (n = 97,000). AID 704;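 active means inhibition above the screen-wide mean plus 3 SD, cut at about 35% in these data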
Target sequence (P05866 whole entry, looked up): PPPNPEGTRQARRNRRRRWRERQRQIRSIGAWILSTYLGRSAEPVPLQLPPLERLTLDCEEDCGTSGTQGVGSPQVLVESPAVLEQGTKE
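Test system – labelled RRE RNA duplex and labelled Rev peptide · Signal – fluorescein-to-Cy5 FRET, 480 nm excitation · Evaluation – % inhibition of FRET ratio versus controls · Benchmarks – DMSO low control, neomycin B high control · Incubation – 5 min RNA-compound premix plus 15 min binding step, 25 °C · Medium – HEPES pH 7.5 salt buffer with EDTA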
Large screens that a line does not name were inactive. Rows were chosen to be rich in hits. Some 27% of all compounds tested hit in one or more screens of this group.

NS(=O)(=O)c1ccc(CCNC(=O)c2ccc(S(=O)(=O)N3CCCCC3)cc2)cc1	CYP2C9 inhib 61
C=CCN1C(=O)C2(NNc3ccccc3O2)c2ccccc21 (configuration not stated)	HIV Rev-RRE inh 69
CC(c1nnc(Sc2nnnn2-c2ccccc2)n1-c1ccc(F)cc1)N(C)C (configuration not stated)	none
On1onc2c3cc(-c4ccccc4)nc3ccc21	CYP2C9 inhib 65 (no result: Cav32 inh)
O=C(CCCC(=O)OCC(F)(F)C(F)F)Nc1nccs1	CYP2C19 inhib 51.3, CYP2C9 inhib 60.3
CCOC(=O)c1cn2cccnc2n1	none
COc1ccc(Cc2nnc(SCC(=O)Nc3nc(C)cs3)o2)cc1	none
O=C(CC12CC3CC(CC(C3)C1)C2)NCc1ccncc1	CYP2C19 inhib 99, CYP2C9 inhib 88
COC(=O)c1cc(NC(=O)c2ccc(Cn3cc(Cl)cn3)o2)cc(C(=O)OC)c1	CYP2C19 inhib 77, CYP2C9 inhib 89
CCN(CC)C(=O)CSc1nnc(CNc2ccc(F)cc2)n1-c1ccccc1	none (no result: CYP2C19 inhib, CYP2C9 activ, CYP2C19 activ, CYP2C9 inhib)
COCCn1c(=O)c2cc3c(=O)n(CCOC)c(=O)c3cc2c1=O	none
O=C(NC1CCCC1)C1C2C=CC(C2)C1C(=O)N1CCOCC1 (configuration not stated)	none
N#CCN1CCN(CC(=O)Nc2ccc(OCc3ccccc3)cc2)CC1	none (no result: Cav32 inh)
CC(Sc1ccc2c(c1)OCCO2)C(=O)Nc1ccc2c(c1)OCO2 (configuration not stated)	CYP2C19 inhib 100.3, CYP2C9 inhib 90.5
Cc1ccccc1Cn1c(=N)n(CC(=O)c2ccco2)c2ccccc21	Cav32 inh -4.2
Cc1ccc(-c2nnn(CCC(=O)NC3CCCC3)n2)cc1	CYP2C9 inhib 76
COc1ccc(NC(=O)CSc2nccn2-c2ccccc2)c(OC)c1	CYP2C19 inhib 95 (no result: HIV Rev-RRE inh)
CCOc1ccc(CC(=O)N2CCN(c3ccc(N4CCOCC4)nn3)CC2)cc1OCC	none (no result: Cav32 inh, HIV Rev-RRE inh)
COc1cc2c(cc1OC)CN(C(=O)c1cc3ccccc3oc1=O)CC2	none
COc1ccc(C(=O)N/C(=C\c2cccc3ccccc23)C(=O)NCCc2c[nH]c3ccccc23)cc1OC	CYP2C19 inhib 50.2, CYP2C9 inhib 65.1
O=C(COc1ccccc1)Nc1cccc(-c2nc3cc4ccccc4cc3[nH]2)c1	CYP2C9 inhib 80.0
O=C(C1CC(c2ccccc2O)=NO1)N1CCc2ccccc2C1 (configuration not stated)	CYP2C19 inhib 61.9
Cc1ccc(NC(=O)CSc2nnc(CSc3nc(C)cc(C)n3)n2Cc2ccco2)c(C)c1	none
Cc1ccc(C(C)C)c(OCC(=O)c2c(O)c3ccccc3oc2=O)c1	Cav32 inh -7.6 (no result: CYP2C19 inhib, CYP2C9 activ, CYP2C19 activ, CYP2C9 inhib)
COc1ccc(C(C)=O)cc1COc1ccc(-n2cnnn2)cc1	CYP2C19 inhib 99.1, CYP2C9 inhib 93.4
O=C(Cc1c(C(=O)O)[nH]c2ccccc12)Nc1ccc2c(c1)OCO2	none
CCn1c(COc2ccc(Cl)cc2)nnc1SCc1ccc(C#N)cc1	CYP2C19 inhib 76.3, CYP2C9 inhib 76.4
CCOC(=O)Cn1ncc2c(=O)oc3ccccc3c21	none
Cc1cccc(N(C)C(=O)CCS(=O)(=O)c2cccc3nonc23)c1	CYP2C19 inhib 94 (no result: HIV Rev-RRE inh)
COc1cccc(C(=O)Nc2cc(NC(=O)c3ccco3)ccc2OC)c1	none
CC1(c2nnc(Cc3ccccc3)o2)CC(c2c(Cl)cccc2Cl)=NO1 (configuration not stated)	none (no result: CYP2C19 inhib, CYP2C9 activ, CYP2C19 activ, CYP2C9 inhib, HIV Rev-RRE inh)
N#Cc1ccccc1NC(=O)CSc1nnc(-c2ccccc2O)n1-c1ccccc1	CYP2C9 inhib 64
CC(C)CCNC(=O)CN(CCCN1CCOCC1)C(=O)Cn1nnc(-c2ccc(F)cc2)n1	CYP2C9 inhib 52
COc1ccc(C(=O)Oc2c(CN3CCOCC3)cc(Cl)c3cccnc23)cc1	none
CCCn1c(SCC(=O)NCc2ccccc2)nnc1-c1ccncc1	none
CCCCCSc1nc2c(c(=O)[nH]c(=O)n2C)n1CCc1ccccc1	none (no result: HIV Rev-RRE inh)
COc1ccc2c(c1)c(C(=O)CN1CCN(C(=O)c3ccco3)CC1)c(C)n2C	CYP2C19 inhib 57.1
CCOCCCNCC(=O)N1CCN(S(=O)(=O)c2ccc(C)cc2)CC1	none
O=C(CC1(O)C(=O)N(Cc2ccc3c(c2)OCO3)c2ccccc21)c1ccccc1 (configuration not stated)	none
CN(C)CCCNS(=O)(=O)c1ccc(N2CCC(c3ccc(Cl)cc3)=N2)cc1	none
Cc1nc2ccc(NC(=S)NC(C)C)cc2nc1C	none
COc1cccc(C(=O)N2CCCC(c3nc(-c4cccs4)no3)C2)c1 (configuration not stated)	CYP2C19 inhib 86.3, CYP2C9 inhib 67.6
CCn1c(SC(C)C(=O)O)nc2sc3c(c2c1=O)CCC3 (configuration not stated)	CYP2C9 inhib 74 (no result: HIV Rev-RRE inh)
CC(C)CC(CO)N1CCN(C(=O)c2cccc(Cl)c2)CCC1=O (configuration not stated)	none (no result: CYP2C19 inhib, CYP2C9 activ, CYP2C19 activ, CYP2C9 inhib, HIV Rev-RRE inh)
COCCN1C=C(C(=O)OC)C(c2cc3c(cc2Br)OCO3)C(C(=O)OC)=C1	none
c1ccc(Cc2nnc3sc(-c4ccccn4)nn23)cc1	CYP2C19 inhib 92.5, CYP2C9 inhib 63.4
Cc1ccc(OCCCn2ccnc2)cc1C	CYP2C19 inhib 100, CYP2C9 inhib 96
Cc1cc(C)nc(NCC(O)CNc2ccccc2Cl)n1 (configuration not stated)	none (no result: CYP2C19 inhib, CYP2C9 activ, CYP2C19 activ, CYP2C9 inhib, HIV Rev-RRE inh)
CCOc1ccc(-c2cc(CCCC(=O)NCCc3ccc(OC)c(OC)c3OC)no2)cc1	CYP2C9 inhib 66
CCCCCCC(=O)c1c(C)[nH]c(C(=O)OCC)c1C	CYP2C9 inhib 71.2
CCOc1cc(N2CCOCC2)c(OCC)cc1NC(=O)Cc1cccc2ccccc12	CYP2C19 inhib 55
CCCCCn1c(=O)c(C(=O)OCC)c(O)c2ccccc21	none (no result: Cav32 inh, HIV Rev-RRE inh)
COc1cc(C(=O)O)ccc1OCc1c(C)noc1C	none
O=C(NC1CCCCC1)C(c1ccc2ncccc2c1)N(Cc1ccccc1)C(=O)c1cccs1 (configuration not stated)	CYP2C9 inhib 73
CCN(c1ccccc1)S(=O)(=O)c1ccc(N)c(OC)c1	CYP2C19 inhib 62, CYP2C9 activ 2.8 (no result: Cav32 inh)
Cc1ccccc1OCC(=O)NC(=S)Nc1ccc2c3c(cccc13)CC2	none

Compound activity deposited in PubChem by several laboratories.
